Measurements gathered from unrelated publications.
Protocols differ between the studies behind these lines.
Tested at: 1 µM
ALK L1196M: ALK tyrosine kinase receptor (ALK, Homo sapiens, UniProt Q9UM73, L1196M)
ALK: ALK tyrosine kinase receptor (ALK, Homo sapiens, UniProt Q9UM73)
ALK C1156Y: ALK tyrosine kinase receptor (ALK, Homo sapiens, UniProt Q9UM73, C1156Y)

N[C@H]1CCN(c2nccc(-c3cnn4ncccc34)n2)C1
remaining binding (ALK L1196M; binding): 74%

CO[C@H]1CC[C@H](CNc2ccc(S(=O)(=O)NC(=O)c3ccc(N4CCN(CC5=C(c6ccc(Cl)cc6)CC(C)(C)CC5)CC4)cc3Oc3cnc4[nH]ccc4c3)cc2[N+](=O)[O-])CC1
remaining binding (ALK; cell-free assay, competition with immobilised ligand): 100%

CC1CCCN1c1nccc(-c2cnn3ncccc23)n1 (stereo not drawn)
remaining binding (ALK C1156Y; binding): 48%

COc1cnc(Nc2cccc(S(N)(=O)=O)c2)nc1N1CCN(c2ccccc2)CC1
remaining binding (ALK L1196M; binding, competition with immobilised ligand): 100%

CC1=C(C#N)[C@@H](c2ccc3[nH]nc(C)c3c2)C(C#N)=C(c2ccc(Cl)cc2)N1
remaining binding (ALK C1156Y; cell-free assay, competition with immobilised ligand): 100%

Nc1ncc2c(n1)-c1c([nH]c3ccc(C#CC4CC4)cc13)CCCC2
remaining binding (ALK L1196M; binding, competition with immobilised ligand): 86%

CN(C)c1nccc(-c2cnc3ncccn23)n1
remaining binding (ALK; binding): 73%

O=C(NCCCN1CCOCC1)c1ccc(Nc2nccc(-c3cc4ccccc4s3)n2)cc1
remaining binding (ALK L1196M; binding, competition with immobilised ligand): 100%

CCS(=O)(=O)c1cc2cc(C[C@](O)(CC(C)(C)c3ccc(F)cc3C(N)=O)C(F)(F)F)[nH]c2cn1
remaining binding (ALK C1156Y; cell-free assay, competition with immobilised ligand): 96%

CN(C)c1nccc(-c2cnn3ncccc23)n1
remaining binding (ALK L1196M; binding): 100%

O=C(NCCCN1CCOCC1)c1ccc(Nc2ncc(Cl)c(-c3ccc(Cl)s3)n2)cc1
remaining binding (ALK L1196M; binding, competition with immobilised ligand): 90%

CCC(=O)N[C@@H]1CC[C@H](C(=O)N(C)c2ccc(-c3nc4ccccc4o3)cc2)C1
remaining binding (ALK; cell-free assay, competition with immobilised ligand): 99%

C[C@H]1CCN(c2nccc(-c3cnn4ncccc34)n2)C1
remaining binding (ALK; binding): 82%

O=C(c1ccc(Nc2ncc(Cl)c(-c3cc4ccccc4s3)n2)cc1)N1CCC(N2CCCC2)CC1
remaining binding (ALK; binding, competition with immobilised ligand): 68%

CN(c1nccc(-c2cnn3ncccc23)n1)C1CC1
remaining binding (ALK C1156Y; binding): 100%

O=C(Nc1c[nH]nc1C(=O)NC1CCNCC1)c1cc(F)cc(F)c1
remaining binding (ALK L1196M; binding, competition with immobilised ligand): 100%

Cc1noc([C@H]2C[C@@H](c3ccc(C(F)(F)F)cc3)CN(C(=O)N3CCS(=O)(=O)C3)C2)n1
remaining binding (ALK L1196M; cell-free assay, competition with immobilised ligand): 100%

COc1cnc(Nc2cccc(S(N)(=O)=O)c2)nc1N1CCN(c2ccccc2)C(=O)C1
remaining binding (ALK; binding, competition with immobilised ligand): 100%
